Test results: ChEMBL document CHEMBL1123923, “Steroidal silicon side-chain analogues as potential antifertility agents” (1987)

How the values were obtained:
[1] = species: Rattus norvegicus; test: Antifertility activity measured as minimum protective dose for prevention of pregnancy in rats; format: functional; design: unit not given here
Outline: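 Oral dosing in adult cycling female rats selected in the proestrous phase, 10 animals per dose, with treatment starting on the day of proestrus.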

[2] = species: Rattus norvegicus; test: Separation of antifertility from estrogenic activity in rats was measured; format: functional
[3] = target: Estrogen receptor (Rattus norvegicus) (UniProt P06211+Q62986)

| SMILES | Antifertility potency [1] | Separation [2] | Estrogenic potency [3] |
| --- | --- | --- | --- |
| C[C@]12CC[C@@H]3c4ccc(O)cc4CC[C@H]3[C@@H]1CC[C@@]2(O)C#C[Si](C)(C)C | 33 | 4.7 | 7 |
| CC(C)[Si](C)(C)C#C[C@]1(O)CC[C@H]2[C@@H]3CCc4cc(O)ccc4[C@H]3CC[C@@]21C | 300 | 20 | 15 |
| CC[Si](C#C[C@]1(O)CC[C@H]2[C@@H]3CCc4cc(O)ccc4[C@H]3CC[C@@]21C)(CC)c1ccccc1 | 150 | 10 | 17 |
| CCCC[Si](C#C[C@]1(O)CC[C@H]2[C@@H]3CCc4cc(O)cc(C(C)=O)c4[C@H]3CC[C@@]21C)(CCCC)CCCC | 0 | – | 4 |
| CCCCCC[Si](C#C[C@]1(O)CC[C@H]2[C@@H]3CCc4cc(O)ccc4[C@H]3CC[C@@]21C)(CC)CC | 15 | 3 | 5.2 |
| CC[Si](C)(C#C[C@]1(O)CC[C@H]2[C@@H]3CCc4cc(O)ccc4[C@H]3CC[C@@]21C)CC | 600 | 15 | 40 |
| C[C@]12CC[C@@H]3c4ccc(O)cc4CC[C@H]3[C@@H]1CC[C@@]2(O)C#C[Si](C)(C)CCC#N | 300 | 8 | 37 |
| C[C@]12CC[C@@H]3c4ccc(O)cc4CC[C@H]3[C@@H]1CC[C@@]2(O)C#C[Si](C)(C)CCC(F)(F)F | 150 | 8 | 19 |
| C[C@]12CC[C@@H]3c4ccc(O)cc4CC[C@H]3[C@@H]1CC[C@@]2(O)C#C[Si](C)(C)C(Cl)Cl | 300 | 17 | 18 |
| CCCC(=O)Oc1ccc2c(c1)CC[C@@H]1[C@@H]2CC[C@@]2(C)[C@H]1CC[C@@]2(O)C#C[Si](CC)(CC)CC | 300 | – | 35 |
| C[C@]12CC[C@@H]3c4ccc(O)cc4CC[C@H]3[C@@H]1CC[C@@]2(O)C#C[Si](c1ccccc1)(c1ccccc1)c1ccccc1 | 0 | – | 0.5 |
| C=CC[Si](C#C[C@]1(O)CC[C@H]2[C@@H]3CCc4cc(O)ccc4[C@H]3CC[C@@]21C)(CC)CC | 300 | 7 | 44 |
| CC[Si]1(C#C[C@]2(O)CC[C@H]3[C@@H]4CCc5cc(O)ccc5[C@H]4CC[C@@]32C)CCCCC1 | 200 | 2.4 | 85 |
| C=C[Si](C)(C#C[C@]1(O)CC[C@H]2[C@@H]3CCc4cc(O)ccc4[C@H]3CC[C@@]21C)CC (some centres not stated) | 300 | 11 | 28 |
| CC[SiH](C#C[C@]1(O)CC[C@H]2[C@@H]3CCc4cc(O)ccc4[C@H]3CC[C@@]21C)CC | 600 | 21 | 29 |
| C[C@]12CC[C@@H]3c4ccc(O)cc4CC[C@H]3[C@@H]1CC[C@@]2(O)/C=C\[Si](C)(C)C | 5 | 10 | 0.5 |
| CC[Si](C#C[C@]1(O)CC[C@H]2[C@@H]3CCc4cc(O)ccc4[C@H]3CC[C@@]21C)(CC)CC | 600 | 16 | 37 |
| C#C[C@]1(O)CC[C@H]2[C@@H]3CCc4cc(O)ccc4[C@H]3CC[C@@]21C [ETHINYL ESTRADIOL] | 100 | – | – |
| C=C([C@]1(O)CC[C@H]2[C@@H]3CCc4cc(O)ccc4[C@H]3CC[C@@]21C)[Si](CC)(CC)CC | 4 | 8 | 0.5 |
| CC(C)(C)C#C[C@]1(O)CC[C@H]2[C@@H]3CCc4cc(O)ccc4[C@H]3CC[C@@]21C | 1 | 14 | 0.07 |
| CC[Si](O)(C#C[C@]1(O)CC[C@H]2[C@@H]3CCc4cc(O)ccc4[C@H]3CC[C@@]21C)CC | 300 | 27 | 11 |
| C[C@]12CC[C@@H]3c4ccc(O)cc4CC[C@H]3[C@@H]1CC[C@@]2(O)C#C[Si](C)(C)CBr | 200 | 7.4 | 27 |
| C=CC[Si](C)(C)C#C[C@]1(O)CC[C@H]2[C@@H]3CCc4cc(O)ccc4[C@H]3CC[C@@]21C | 250 | 10 | 24 |
| CC(C)(C)[Si](C)(C)C#C[C@]1(O)CC[C@H]2[C@@H]3CCc4cc(O)ccc4[C@H]3CC[C@@]21C | 600 | 30 | 20 |

| SMILES | Antifertility potency [1] | Separation [2] | Estrogenic potency [3] |
| --- | --- | --- | --- |
| CCC(C)[Si](C#C[C@]1(O)CC[C@H]2[C@@H]3CCc4cc(O)ccc4[C@H]3CC[C@@]21C)(CC)CC (some centres not stated) | 300 | 5 | 57 |
| CCC[Si](C=C[C@]1(O)CC[C@H]2[C@@H]3CCc4cc(O)ccc4[C@H]3CC[C@@]21C)(CCC)CCC | 0 | – | 0.05 |
| CCCC(=O)Oc1ccc2c(c1)CC[C@@H]1[C@@H]2CC[C@@]2(C)[C@H]1CC[C@]2(C#C[Si](CC)(CC)CC)OC(=O)CCC | 40 | – | 4 |
| CC[Si](C#C[C@]1(OC(=O)n2ccnc2)CC[C@H]2[C@@H]3CCc4cc(OC)ccc4[C@H]3CC[C@@]21C)(CC)CC | – | – | 3 |
| CCCC[Si](C#C[C@]1(O)CC[C@H]2[C@@H]3CCc4cc(O)ccc4[C@H]3CC[C@@]21C)(CCCC)CCCC | 0 | – | 2.5 |
| C[C@]12CC[C@@H]3c4ccc(O)cc4CC[C@H]3[C@@H]1CC[C@@]2(O)C#C[Si](C)(C)CCl | 150 | 9 | 17 |
| C[C@]12CC[C@@H]3c4ccc(O)cc4CC[C@H]3[C@@H]1CC[C@@]2(O)C#C[Si]1(C)CCCCC1 | 250 | 10 | 25 |
| CC[Si](C#C[C@]1(O)CC[C@H]2[C@@H]3CCc4cc(O)ccc4[C@H]3CC[C@@]21C)(CC)C(C)(C)C | 300 | 10 | 31 |
| CC[Si](C#C[C@]1(O)CC[C@H]2[C@@H]3CCc4cc(O)ccc4[C@H]3CC[C@@]21C)(CC)C(C)C | 300 | 10 | 30 |
| CCC[Si](C#C[C@]1(O)CC[C@H]2[C@@H]3CCc4cc(O)ccc4[C@H]3CC[C@@]21C)(CC)CC | 300 | 8 | 39 |
| CC[Si](C#C[C@]1(O)CC[C@H]2[C@@H]3CCc4cc(O)ccc4[C@H]3CC[C@@]21C)(C#C[C@]1(O)CC[C@H]2[C@@H]3CCc4cc(O)ccc4[C@H]3CC[C@@]21C)CC | 0 | – | 8 |
| C=C([C@]1(O)CC[C@H]2[C@@H]3CCc4cc(O)ccc4[C@H]3CC[C@@]21C)[Si](C)(C)C | 2 | 5 | 0.4 |
| C[C@]12CC[C@@H]3c4ccc(O)cc4CC[C@H]3[C@@H]1CC[C@@]2(O)C#C[Si](C)(C)Cc1ccccc1 | 300 | 25 | 12 |
| C[C@]12CC[C@@H]3c4ccc(O)cc4CC[C@H]3[C@@H]1CC[C@@]2(O)C#C[Si](C)(C)CCCCl | 200 | 8 | 25 |
| CCCC[Si](C)(C)C#C[C@]1(O)CC[C@H]2[C@@H]3CCc4cc(O)ccc4[C@H]3CC[C@@]21C | 300 | 15 | 20 |
| CC(Cl)[Si](C)(C)C#C[C@]1(O)CC[C@H]2[C@@H]3CCc4cc(O)ccc4[C@H]3CC[C@@]21C (some centres not stated) | 300 | 7 | 45 |
| CCC[Si](C#C[C@]1(O)CC[C@H]2[C@@H]3CCc4cc(O)ccc4[C@H]3CC[C@@]21C)(CCC)CCC | 200 | 8 | 25 |
| CC[Si](/C=C\[C@]1(O)CC[C@H]2[C@@H]3CCc4cc(O)ccc4[C@H]3CC[C@@]21C)(CC)CC | 10 | 20 | 0.5 |
| CC[Si]1(C#C[C@]2(O)CC[C@H]3[C@@H]4CCc5cc(O)ccc5[C@H]4CC[C@@]32C)CCCC1 | 500 | 4.2 | 120 |
| CC[Si](/C=C/[C@]1(O)CC[C@H]2[C@@H]3CCc4cc(O)ccc4[C@H]3CC[C@@]21C)(CC)CC | 1.31 | 30 | 0.04 |
| C[C@]12CC[C@@H]3c4ccc(O)cc4CC[C@H]3[C@@H]1CC[C@@]2(O)/C=C/[Si](C)(C)C | 0 | – | 0.2 |
| CC[Si](C#C[C@]1(O)CC[C@H]2[C@@H]3CCc4cc(OC5CCCC5)ccc4[C@H]3CC[C@@]21C)(CC)CC | 300 | – | 24 |
| CC[Si](C#C[C@]1(O)CC[C@H]2[C@@H]3CCc4cc(OC(C)=O)ccc4[C@H]3CC[C@@]21C)(CC)CC | 600 | – | 34 |
